These results are taken from ChEMBL document CHEMBL1151686, “Antimalarial activity enhancement in hydroxymethylcarbonyl (HMC) isostere-based dipeptidomimetics targeting malarial aspartic protease plasmepsin” (Bioorg Med Chem, 2008).

Data set [1] has as its target Plasmepsin II (Plasmodium falciparum, UniProt P46925). Description: Inhibition of Plasmodium falciparum plasmepsin-2. The procedure, abridged: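 Plm II (400 nM) hydrolysis of chromogenic substrate H-Ala-Leu-Glu-Arg-Thr-Phe-Phe(p-NO2)-Ser-Phe-Pro-Thr-OH (163 μM) in 10 mM sodium formate pH 4.0, 2% DMSO, 25 °C, with increasing inhibitor. Rates fitted to tight-binding competitive inhibition equations for Ki.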

The target in data set [2] is Protease (Human immunodeficiency virus 1) (UniProt Q9YQ12). In words: Inhibition of recombinant HIV1 protease at 50 nM. In short, it runs like this: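 Recombinant HIV-1 PR (2 μg/mL stock) was mixed with inhibitor (500 nM solution in DMSO) in MES–NaOH pH 5.5 buffer containing DTT, EDTA and 1 M NaCl. The reaction was started with substrate H-Lys-Ala-Arg-Val-Tyr-Phe(p-NO₂)-Glu-Ala-Nle-NH₂ (1.0 mM solution) and run 15 min at 37 °C, then stopped with 1M HCl. The cleaved N-terminal fragment was quantified by reversed-phase C18 HPLC.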

Data set [3] concerns Plasmodium falciparum. In words: Antimalarial activity against chloroquine-sensitive Plasmodium falciparum NF54 in type O+ human erythrocytes after 48 hrs as reduced [3H]hypoxanthine uptake. It counts as functional, organism-based. In short, it runs like this: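 NF54 parasites grown in 2.4% O+ human erythrocyte suspension in RPMI 1640 with 25 mM HEPES, 27 mM NaHCO3, 10% heat-inactivated O+ human serum, under 3% O2/4% CO2/93% N2. Compounds serially diluted in 0.2% DMSO medium, incubated with culture 48 h, then 0.6 μCi [3H]hypoxanthine added for 20 h. Harvested on glass filters, scintillation counted. IC50 from dose-response curves.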

A short description of data set [4]: Cytotoxicity against rat L6 cells after 72 hrs by Alamar blue resazurin assay. Conditions: read-out: TD50. Type of data set: cell-based. (In general: Alamar Blue is a resazurin reagent that responds to reducing activity.)

Some results are limits rather than exact numbers.

Usually Ki stands for the equilibrium dissociation constant of an inhibitor or competing ligand from its target. Read a low Ki as a stronger hold on the target. The inhibition is how much of the control response was suppressed. A word on the EC50: it is the midpoint of the concentration-response curve. A lower EC50 goes with higher potency in that assay.

Chain of Plasmepsin II (P46925 whole entry): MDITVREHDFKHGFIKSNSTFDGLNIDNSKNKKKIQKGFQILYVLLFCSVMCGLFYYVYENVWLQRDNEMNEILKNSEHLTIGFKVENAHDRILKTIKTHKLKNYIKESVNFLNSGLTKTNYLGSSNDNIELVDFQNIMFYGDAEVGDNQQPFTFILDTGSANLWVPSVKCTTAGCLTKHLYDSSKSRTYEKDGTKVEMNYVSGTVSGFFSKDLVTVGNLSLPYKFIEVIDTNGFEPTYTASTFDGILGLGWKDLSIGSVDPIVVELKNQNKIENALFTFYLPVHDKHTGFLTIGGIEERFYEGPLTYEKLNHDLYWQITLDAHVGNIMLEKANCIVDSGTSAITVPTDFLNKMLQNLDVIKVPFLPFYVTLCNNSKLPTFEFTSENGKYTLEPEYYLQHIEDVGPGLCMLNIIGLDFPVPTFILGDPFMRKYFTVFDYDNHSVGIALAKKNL
Chain of Protease (Human immunodeficiency virus 1) (Q9YQ12 as listed by the source): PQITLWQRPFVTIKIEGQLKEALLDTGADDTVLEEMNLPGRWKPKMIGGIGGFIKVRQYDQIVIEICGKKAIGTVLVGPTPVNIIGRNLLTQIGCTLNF

Consider `Cc1cc(NCc2cccnc2)cc(C)c1OCC(=O)N[C@@H](Cc1ccccc1)[C@H](O)C(=O)N1CSC(C)(C)[C@H]1C(=O)N[C@H]1c2ccccc2C[C@H]1O`, for which the Ki in data set [1] came out at 21 nM. In addition, the inhibition in data set [2] was 91%. Moreover, in data set [3], the EC50 amounted to 500 nM. The CC50 at 72 h in data set [4] is over 120000 nM.
